Legend:
[1] = target: Carbapenem-hydrolyzing beta-lactamase KPC (Klebsiella pneumoniae) (UniProt Q9F663); test: Inhibition of Klebsiella pneumoniae KP1084 KPC-3 assessed as biapenem MIC at 4 ug/ml by broth microdilution method
Klebsiella pneumoniae [2] = test: Inhibition of Klebsiella pneumoniae KP1008 KPC-2 assessed as meropenem MIC at 4 ug/ml by broth microdilution method
Procedure, shortened: (§1)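 CLSI broth microdilution (M07-A9, 2012) MIC of the carbapenem against clinical serine carbapenemase-producing strain, tested alone and with the inhibitor held at a fixed 4 μg/mL.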

[3] = target: Beta lactamase TEM-1 (Klebsiella pneumoniae) (UniProt Q7B899); test: Inhibition of Klebsiella pneumoniae KP1004 TEM-1 assessed as meropenem MIC at 4 ug/ml by broth microdilution method; procedure, shortened: as §1
Chain of Beta lactamase TEM-1 (Klebsiella pneumoniae) (Q7B899 as listed by the source): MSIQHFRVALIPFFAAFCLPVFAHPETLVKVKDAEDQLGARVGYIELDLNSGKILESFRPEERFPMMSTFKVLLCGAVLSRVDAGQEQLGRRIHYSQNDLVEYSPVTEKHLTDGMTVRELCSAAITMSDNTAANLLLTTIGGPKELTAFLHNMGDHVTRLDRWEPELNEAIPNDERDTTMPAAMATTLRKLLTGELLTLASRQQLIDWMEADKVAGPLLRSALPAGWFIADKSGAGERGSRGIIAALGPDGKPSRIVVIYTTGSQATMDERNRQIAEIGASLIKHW

[4] = target: Carbapenem-hydrolyzing beta-lactamase KPC (Klebsiella oxytoca) (UniProt Q848S6); test: Inhibition of Klebsiella oxytoca KX1017 KPC-2 assessed as meropenem MIC at 4 ug/ml by broth microdilution method; procedure, shortened: as §1
Chain of Carbapenem-hydrolyzing beta-lactamase KPC (Klebsiella oxytoca) (Q848S6 whole entry): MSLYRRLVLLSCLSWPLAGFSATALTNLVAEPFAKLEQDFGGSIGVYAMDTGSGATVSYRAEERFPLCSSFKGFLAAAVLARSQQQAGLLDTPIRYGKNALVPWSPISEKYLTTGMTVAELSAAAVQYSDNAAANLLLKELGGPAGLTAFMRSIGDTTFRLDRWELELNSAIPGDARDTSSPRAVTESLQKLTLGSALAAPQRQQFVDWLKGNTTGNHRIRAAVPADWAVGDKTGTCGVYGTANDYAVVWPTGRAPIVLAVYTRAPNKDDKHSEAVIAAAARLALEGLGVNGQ

[5] = target: Carbapenem-hydrolyzing beta-lactamase KPC (Klebsiella oxytoca) (UniProt Q848S6); test: Inhibition of Klebsiella oxytoca KX1019 KPC-2 assessed as meropenem MIC at 4 ug/ml by broth microdilution method; procedure, shortened: as §1
Klebsiella pneumoniae [6] = test: Inhibition of Klebsiella pneumoniae KP1087 KPC-2 assessed as meropenem MIC at 4 ug/ml by broth microdilution method; procedure, shortened: as §1
[7] = target: Beta lactamase TEM-1 (Klebsiella pneumoniae) (UniProt Q7B899); test: Inhibition of Klebsiella pneumoniae KP1084 TEM-1 assessed as meropenem MIC at 4 ug/ml by broth microdilution method; procedure, shortened: as §1
Klebsiella pneumoniae [8] = test: Inhibition of Klebsiella pneumoniae KP1084 SHV-11 assessed as meropenem MIC at 4 ug/ml by broth microdilution method; procedure, shortened: as §1
Trypsin = Trypsin (Homo sapiens, UniProt P07477+P07478+P35030); test: Inhibition of trypsin (unknown origin) using N-Bz-R-AMC as substrate preincubated for 10 mins followed by substrate addition measured for 30 mins by spectrophotometric analysis; type: protein assay
Procedure, shortened: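 Trypsin in 50 mM Tris-HCl, pH 8.0, 10 mM CaCl2, 100 mM NaCl. Preincubated 10 min at 37 °C with varied inhibitor. N-Bz-R-AMC (listed at 200 μM) was then added and fluorescence read for 30 min. Rates were vs untreated control; IC50 is the concentration giving 50% inhibition.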

[9] = Inhibition of chymotrypsin (unknown origin) using Suc-AAPF-AMC as substrate preincubated for 10 mins followed by substrate addition measured for 30 mins by spectrophotometric analysis; parameters: species or system Homo sapiens
Procedure, shortened: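 Chymotrypsin, from a commercial source, in 20 mM Tris-HCl, pH 8, 150 mM NaCl, 2.5 mM CaCl2. Incubated 10 min at 37 °C with varied inhibitor concentrations. Suc-AAPF-AMC (listed at 10 μM) was added and the reaction read for 30 min. Rates were relative to untreated; IC50 is the concentration giving 50% inhibition.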

[10] = target: Lysosomal protective protein (Homo sapiens, UniProt P10619); test: Inhibition of cathepsin A (unknown origin) using MCA-RPPGFSAFK-Dnp as substrate preincubated for 10 mins followed by substrate addition measured for 30 mins by […] analysis
Chain of Lysosomal protective protein (P10619 29-326 limits assumed): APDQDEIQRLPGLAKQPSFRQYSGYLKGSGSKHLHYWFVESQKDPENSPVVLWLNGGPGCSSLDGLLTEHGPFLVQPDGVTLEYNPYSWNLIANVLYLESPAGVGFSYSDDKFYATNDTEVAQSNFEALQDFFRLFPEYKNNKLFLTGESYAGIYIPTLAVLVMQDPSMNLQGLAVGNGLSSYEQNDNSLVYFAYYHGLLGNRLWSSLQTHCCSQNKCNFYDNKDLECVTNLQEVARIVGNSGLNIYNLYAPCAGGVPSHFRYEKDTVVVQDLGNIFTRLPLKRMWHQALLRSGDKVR
Chain of Lysosomal protective protein (P10619 327-480 limits assumed): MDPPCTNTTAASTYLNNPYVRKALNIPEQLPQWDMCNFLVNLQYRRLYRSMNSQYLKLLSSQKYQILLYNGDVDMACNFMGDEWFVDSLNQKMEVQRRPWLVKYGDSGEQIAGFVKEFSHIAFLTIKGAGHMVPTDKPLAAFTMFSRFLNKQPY

[11] = Clearance in rat at 300 mg/kg, iv administered as 0.5 hrs infusion by HPLC-MS method; type: ADME, organism-based; conditions: in vivo
Enterobacter cloacae [12] = test: Inhibition of Enterobacter cloacae ECL1003 SHV assessed as cefepime MIC at 4 ug/ml by broth microdilution method
Procedure, shortened: (§2)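 CLSI broth microdilution (M07-A9) against clinical strains expressing serine β-lactamases.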

[13] = target: Beta-lactamase SHV-5 (Klebsiella pneumoniae) (UniProt P0A3M1); test: Inhibition of Klebsiella pneumoniae KP1011 SHV5 assessed as cefepime MIC at 4 ug/ml by broth microdilution method; procedure, shortened: as §2
Chain of Beta-lactamase SHV-5 (Klebsiella pneumoniae) (P0A3M1 whole entry): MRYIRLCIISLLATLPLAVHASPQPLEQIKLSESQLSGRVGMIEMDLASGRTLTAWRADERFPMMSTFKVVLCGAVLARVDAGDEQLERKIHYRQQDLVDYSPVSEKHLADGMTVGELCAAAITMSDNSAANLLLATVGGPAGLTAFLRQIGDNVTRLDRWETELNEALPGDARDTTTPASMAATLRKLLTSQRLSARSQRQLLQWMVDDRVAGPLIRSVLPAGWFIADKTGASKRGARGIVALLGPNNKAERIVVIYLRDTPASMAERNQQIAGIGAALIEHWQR

Klebsiella pneumoniae [14] = test: Inhibition of Klebsiella pneumoniae KP1010 SHV-12 assessed as cefepime MIC at 4 ug/ml by broth microdilution method; procedure, shortened: as §2
Klebsiella oxytoca [15] = test: Inhibition of Klebsiella oxytoca KX1001 OXA-2 assessed as cefepime MIC at 4 ug/ml by broth microdilution method; procedure, shortened: as §2
Enterobacter cloacae [16] = test: Inhibition of Enterobacter cloacae ECL1058 SHV-11 assessed as biapenem MIC at 4 ug/ml by broth microdilution method
[17] = target: Carbapenem-hydrolyzing beta-lactamase KPC (Klebsiella oxytoca) (UniProt Q848S6); test: Inhibition of Klebsiella oxytoca KX1019 KPC-2 assessed as biapenem MIC at 4 ug/ml by broth microdilution method
Klebsiella oxytoca [18] = test: Inhibition of Klebsiella oxytoca KX1019 OXA-2 assessed as biapenem MIC at 4 ug/ml by broth microdilution method
Klebsiella pneumoniae [19] = test: Inhibition of Klebsiella pneumoniae KP1088 SHV-11 assessed as meropenem MIC at 4 ug/ml by broth microdilution method
Procedure, shortened: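 CLSI broth microdilution (M07-A9, 2012) against the clinical K. pneumoniae isolate. Carbapenem MICs were read alone and with 9f held at a fixed 4 μg/mL.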

Klebsiella pneumoniae [20] = test: Inhibition of Klebsiella pneumoniae KP1008 KPC-2 assessed as imipenem MIC at 4 ug/ml by broth microdilution method; procedure, shortened: as §1
[21] = target: T1, Beta-lactamase SHV-1 (Klebsiella pneumoniae) (UniProt P0AD64); test: Inhibition of Klebsiella pneumoniae KP1083 SHV-1 assessed as imipenem MIC at 4 ug/ml by broth microdilution method
T1 sequence (whole entry): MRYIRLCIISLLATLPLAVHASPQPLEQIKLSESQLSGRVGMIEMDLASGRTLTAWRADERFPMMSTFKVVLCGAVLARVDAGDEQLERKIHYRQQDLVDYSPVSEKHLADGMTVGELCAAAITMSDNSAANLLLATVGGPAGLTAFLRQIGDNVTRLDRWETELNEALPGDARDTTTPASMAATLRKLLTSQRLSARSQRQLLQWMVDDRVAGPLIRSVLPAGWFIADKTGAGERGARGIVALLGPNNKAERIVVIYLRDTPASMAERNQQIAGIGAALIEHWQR

Klebsiella pneumoniae [22] = test: Inhibition of Klebsiella pneumoniae KP1008 KPC-2 assessed as ertapenem MIC at 4 ug/ml by broth microdilution method; procedure, shortened: as §1
Klebsiella pneumoniae [23] = test: Inhibition of Klebsiella pneumoniae KP1082 KPC-2 assessed as ertapenem MIC at 4 ug/ml by broth microdilution method; procedure, shortened: as §1
[24] = target: T2, Class A carbapenemase (Enterobacter cloacae) (UniProt A7WP95); test: Inhibition of Enterobacter cloacae ECL1058 KPC-3 assessed as imipenem MIC at 4 ug/ml by broth microdilution method
T2 sequence (whole entry): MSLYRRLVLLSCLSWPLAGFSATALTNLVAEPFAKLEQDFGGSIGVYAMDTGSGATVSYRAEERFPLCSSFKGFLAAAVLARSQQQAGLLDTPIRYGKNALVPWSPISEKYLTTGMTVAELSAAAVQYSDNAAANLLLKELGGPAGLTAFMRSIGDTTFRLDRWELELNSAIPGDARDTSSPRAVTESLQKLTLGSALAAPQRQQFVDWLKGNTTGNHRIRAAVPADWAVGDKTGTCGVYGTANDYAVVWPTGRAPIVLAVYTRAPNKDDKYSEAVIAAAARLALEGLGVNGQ

[25] = target: Carbapenem-hydrolyzing beta-lactamase KPC (Klebsiella oxytoca) (UniProt Q848S6); test: Inhibition of Klebsiella oxytoca KX1017 KPC-2 assessed as imipenem MIC at 4 ug/ml by broth microdilution method

Chain of Carbapenem-hydrolyzing beta-lactamase KPC (Klebsiella pneumoniae) (Q9F663 whole entry): as the sequence (Q848S6 whole entry) above

O=C(O)C[C@@H]1CC[C@H](NC(=O)Cc2cccs2)B(O)O1 [VABORBACTAM]
MIC [1]: 0.25 µg/mL | MIC (Klebsiella pneumoniae [2]): ≤ 0.06 µg/mL | MIC [3]: < 0.06 µg/mL | MIC [4]: < 0.06 µg/mL | MIC [5]: < 0.06 µg/mL | MIC (Klebsiella pneumoniae [6]): 1 µg/mL | MIC [7]: 0.5 µg/mL | MIC (Klebsiella pneumoniae [8]): 0.5 µg/mL | IC50 (Trypsin): > 1000 µM | IC50 [9]: > 1000 µM | IC50 [10]: 1000 µM | clearance [11]: 21 mL/min/kg | MIC (Enterobacter cloacae [12]): 8 µg/mL | MIC [13]: 0.25 µg/mL | MIC (Klebsiella pneumoniae [14]): 0.25 µg/mL | MIC (Klebsiella oxytoca [15]): 0.5 µg/mL | MIC (Enterobacter cloacae [16]): < 0.06 µg/mL | MIC [17]: 0.25 µg/mL | MIC (Klebsiella oxytoca [18]): 0.25 µg/mL | MIC (Klebsiella pneumoniae [19]): ≤ 0.06 µg/mL | MIC (Klebsiella pneumoniae [20]): ≤ 0.06 µg/mL | MIC [21]: 0.13 µg/mL | MIC (Klebsiella pneumoniae [22]): ≤ 0.06 µg/mL | MIC (Klebsiella pneumoniae [23]): ≤ 0.06 µg/mL | MIC [24]: 0.25 µg/mL | MIC [25]: 0.13 µg/mL

— ChEMBL document CHEMBL3576866, “Discovery of a Cyclic Boronic Acid β-Lactamase Inhibitor (RPX7009) with Utility vs Class A Serine Carbapenemases” (J Med Chem, 2015)
